Holding throughout (assay type): functional
Test [1] concerns Pseudomonas aeruginosa. As to the kind of experiment: Antimicrobial activity against Pseudomonas aeruginosa isolate GB61 obtained from patient with non-cystic fibrosis by broth microdilution method. Background: In broth dilution the organism is exposed to a series of concentrations in liquid medium.
Test [2] has as its system Pseudomonas aeruginosa. In words: Antimicrobial activity against Pseudomonas aeruginosa isolate TX291 obtained from patient with non-cystic fibrosis by agar dilution method.
The subject of test [3] is Pseudomonas aeruginosa. In words: Antimicrobial activity against Pseudomonas aeruginosa isolate TX292 obtained from patient with non-cystic fibrosis by agar dilution method. Background: Agar dilution tests growth on a series of plates holding different concentrations.
In test [4] the test system is Pseudomonas aeruginosa. In words: Antimicrobial activity against Pseudomonas aeruginosa isolate 164CD obtained from patient with non-cystic fibrosis by agar dilution method.
Test [5] relates to Pseudomonas aeruginosa. As to the kind of experiment: Antimicrobial activity against Pseudomonas aeruginosa PAO1 expressing beta-lactamase AmpD1 by disk diffusion method. Summed up:
(§1)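 Each ampD homolog gene, from PAO1 or the clinical isolate, was tested in a plasmid model system. An AmpD-deficient E. coli strain (JRG582) carrying an inducible genetic system was complemented with the gene. Read-out was the ceftazidime inhibition zone diameter in mm; lack of complementation gives a ceftazidime-resistant phenotype.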

The test system of test [6] is Pseudomonas aeruginosa. In words: Antimicrobial activity against Pseudomonas aeruginosa isolate PA22 obtained from patient with cystic fibrosis harboring beta-lactamase AmpD1 Gly148ala and Asp183Tyr mutant by disk diffusion method. Summed up: as §1
Test [7] deals with Pseudomonas aeruginosa. In words: Antimicrobial activity against Pseudomonas aeruginosa isolate PA367 obtained from patient with cystic fibrosis harboring beta-lactamase AmpD1 Gly148ala and Asp183Tyr mutant by disk diffusion method. Summed up: as §1
On the technique in general: A growth-free zone around the sample is the usual read-out of agar diffusion tests.

In test [8] the test system is Pseudomonas aeruginosa. As to the kind of experiment: Antimicrobial activity against Pseudomonas aeruginosa isolate PA24 obtained from patient with cystic fibrosis harboring beta-lactamase AmpD1 12-nt deletion at nucleotide 5064908 and deletion of codons 144-147 by disk diffusion method. In a few lines:
as §1

Test [9] has as its system Pseudomonas aeruginosa. In words: Antimicrobial activity against Pseudomonas aeruginosa isolate PA113 harboring beta-lactamase AmpD1 Gly148Ala, Asp183Tyr mutant obtained from patient with cystic fibrosis by agar dilution method.
Test [10] relates to Pseudomonas aeruginosa. In words: Antimicrobial activity against Pseudomonas aeruginosa isolate GB57 harboring beta-lactamase AmpD1 Val10Ile mutant obtained from patient with non-cystic fibrosis by Etest.
Test [11] concerns Pseudomonas aeruginosa. In words: Antimicrobial activity against Pseudomonas aeruginosa isolate GB61 harboring beta-lactamase AmpD1 Gly148Ala mutant obtained from patient with non-cystic fibrosis by Etest.
For test [12], the system named is Pseudomonas aeruginosa. In words: Antimicrobial activity against Pseudomonas aeruginosa isolate TX291 harboring beta-lactamase AmpD1 11-nt deletion at nt 5064907 and frameshift mutation obtained from patient with non-cystic fibrosis by agar dilution method.
Test [13] has as its system Pseudomonas aeruginosa. As to the kind of experiment: Antimicrobial activity against Pseudomonas aeruginosa isolate TX292 harboring beta-lactamase AmpD1 11-nt deletion at nt 5064907 and frameshift mutation obtained from patient with non-cystic fibrosis by agar dilution method.
Test [14] deals with Pseudomonas aeruginosa. As to the kind of experiment: Antimicrobial activity against Pseudomonas aeruginosa isolate 164CD harboring beta-lactamase AmpD1 Leu32Pro, Gly46Ser, Gly148Ala mutant obtained from patient with non-cystic fibrosis by agar dilution method.
The test system of test [15] is Pseudomonas aeruginosa. In words: Antimicrobial activity against Pseudomonas aeruginosa PAO1 expressing beta-lactamase AmpDh2 by disk diffusion method. Summed up:
as §1

The test system of test [16] is Pseudomonas aeruginosa. As to the kind of experiment: Antimicrobial activity against Pseudomonas aeruginosa PAO1 expressing beta-lactamase AmpDh3 by disk diffusion method. Summed up:
as §1

For test [17], the system named is Pseudomonas aeruginosa. As to the kind of experiment: Antimicrobial activity against Pseudomonas aeruginosa isolate PA22 obtained from patient with cystic fibrosis harboring beta-lactamase AmpDh3 Asp137Gly, Ala219Thr mutant by disk diffusion method. Summed up: as §1
For test [18], the system named is Pseudomonas aeruginosa. In words: Antimicrobial activity against Pseudomonas aeruginosa isolate PA367 obtained from patient with cystic fibrosis harboring beta-lactamase AmpDh3 Asp137Gly, Ala219Thr mutant by disk diffusion method. Summed up:
as §1

Test [19] deals with Pseudomonas aeruginosa. As to the kind of experiment: Antimicrobial activity against Pseudomonas aeruginosa isolate PA24 obtained from patient with cystic fibrosis harboring beta-lactamase AmpDh3 Ala219Thr mutant by disk diffusion method. Summed up: as §1
Test [20] relates to Pseudomonas aeruginosa. In words: Antimicrobial activity against Pseudomonas aeruginosa isolate PA113 harboring beta-lactamase AmpDh3 Ala219Thr mutant obtained from patient with cystic fibrosis by agar dilution method.
For test [21], the system named is Pseudomonas aeruginosa. As to the kind of experiment: Antimicrobial activity against Pseudomonas aeruginosa isolate TX291 harboring beta-lactamase AmpDh3 Ala208Val mutant obtained from patient with non-cystic fibrosis by agar dilution method.
Test [22] has as its system Pseudomonas aeruginosa. As to the kind of experiment: Antimicrobial activity against Pseudomonas aeruginosa isolate 164CD harboring beta-lactamase AmpDh3 Ile67Thr mutant obtained from patient with non-cystic fibrosis by agar dilution method.
In test [23] the test system is Pseudomonas aeruginosa. As to the kind of experiment: Antimicrobial activity against Pseudomonas aeruginosa PAO1 by agar dilution method.
The test system of test [24] is Pseudomonas aeruginosa. As to the kind of experiment: Antimicrobial activity against Pseudomonas aeruginosa isolate PA22 obtained from patient with cystic fibrosis by agar dilution method.
Test [25] deals with Pseudomonas aeruginosa. In words: Antimicrobial activity against Pseudomonas aeruginosa isolate PA367 obtained from patient with cystic fibrosis by agar dilution method.
Test [26] relates to Pseudomonas aeruginosa. As to the kind of experiment: Antimicrobial activity against Pseudomonas aeruginosa isolate PA24 obtained from patient with cystic fibrosis by agar dilution method.
Test [27] deals with Pseudomonas aeruginosa. In words: Antimicrobial activity against Pseudomonas aeruginosa isolate PA113 obtained from patient with cystic fibrosis by agar dilution method.
The subject of test [28] is Pseudomonas aeruginosa. As to the kind of experiment: Antimicrobial activity against Pseudomonas aeruginosa isolate GB57 obtained from patient with non-cystic fibrosis by broth microdilution method.
The subject of test [29] is Pseudomonas aeruginosa. As to the kind of experiment: Antimicrobial activity against Pseudomonas aeruginosa isolate GB61 obtained from patient with non-cystic fibrosis by Etest in presence of beta-lactamase inhibitor Tazobactam.
The test system of test [30] is Pseudomonas aeruginosa. As to the kind of experiment: Antimicrobial activity against Pseudomonas aeruginosa isolate TX291 obtained from patient with non-cystic fibrosis by Etest in presence of beta-lactamase inhibitor Tazobactam.
For test [31], the system named is Pseudomonas aeruginosa. As to the kind of experiment: Antimicrobial activity against Pseudomonas aeruginosa isolate TX292 obtained from patient with non-cystic fibrosis by Etest in presence of beta-lactamase inhibitor Tazobactam.
Test [32] relates to Pseudomonas aeruginosa. As to the kind of experiment: Antimicrobial activity against Pseudomonas aeruginosa isolate 164CD obtained from patient with non-cystic fibrosis by Etest in presence of beta-lactamase inhibitor Tazobactam.
Test [33] has as its system Pseudomonas aeruginosa. In words: Antimicrobial activity against Pseudomonas aeruginosa PAO1 by Etest.
For test [34], the system named is Pseudomonas aeruginosa. In words: Antimicrobial activity against Pseudomonas aeruginosa PAO1 by agar dilution method in presence of beta-lactamase inhibitor Tazobactam.
In test [35] the test system is Pseudomonas aeruginosa. As to the kind of experiment: Antimicrobial activity against Pseudomonas aeruginosa isolate PA22 obtained from patient with cystic fibrosis by agar dilution method in presence of beta-lactamase inhibitor Tazobactam.
Test [36] deals with Pseudomonas aeruginosa. As to the kind of experiment: Antimicrobial activity against Pseudomonas aeruginosa isolate PA367 obtained from patient with cystic fibrosis by agar dilution method in presence of beta-lactamase inhibitor Tazobactam.
Test [37] relates to Pseudomonas aeruginosa. As to the kind of experiment: Antimicrobial activity against Pseudomonas aeruginosa isolate PA24 obtained from patient with cystic fibrosis by agar dilution method in presence of beta-lactamase inhibitor Tazobactam.
Test [38] deals with Pseudomonas aeruginosa. In words: Antimicrobial activity against Pseudomonas aeruginosa isolate PA113 obtained from patient with cystic fibrosis by agar dilution method in presence of beta-lactamase inhibitor Tazobactam.
For test [39], the system named is Pseudomonas aeruginosa. In words: Antimicrobial activity against Pseudomonas aeruginosa isolate GB57 obtained from patient with non-cystic fibrosis by Etest.
Test [40] concerns Pseudomonas aeruginosa. As to the kind of experiment: Antimicrobial activity against Pseudomonas aeruginosa isolate GB57 obtained from patient with non-cystic fibrosis by Etest in presence of beta-lactamase inhibitor Tazobactam.
In test [41] the test system is Pseudomonas aeruginosa. In words: Antimicrobial activity against Pseudomonas aeruginosa isolate GB61 obtained from patient with non-cystic fibrosis by Etest.
Test [42] relates to Pseudomonas aeruginosa. As to the kind of experiment: Antimicrobial activity against Pseudomonas aeruginosa isolate 164CD obtained from patient with non-cystic fibrosis by Etest.

Molecules are shown by their SMILES. In brackets after ≈: the same amount, converted by molar mass.

Consider 4 compounds from ChEMBL document CHEMBL1671636, “Role of ampD homologs in overproduction of AmpC in clinical isolates of Pseudomonas aeruginosa” (2008).

In the case of `CC(C)(O/N=C(\C(=O)N[C@@H]1C(=O)N2C(C(=O)[O-])=C(C[n+]3ccccc3)CS[C@H]12)c1csc(N)n1)C(=O)O` [CEFTAZIDIME], the MIC (commonly the lowest concentration that inhibits growth of the organism) in test [1] was determined as 128 µg/mL (≈ 234 µM); in test [2] it was 32 µg/mL (≈ 58.5 µM); in test [3] it was 32 µg/mL (≈ 58.5 µM); in test [4] it was 128 µg/mL (≈ 234 µM); in test [23] it was 1 µg/mL (≈ 1.83 µM); in test [24], 16 µg/mL (≈ 29.3 µM). The MIC is 32 µg/mL (≈ 58.5 µM) in test [25], 128 µg/mL (≈ 234 µM) in test [26], 32 µg/mL (≈ 58.5 µM) in [27] and greater than 128 µg/mL in test [28]. The “diameter of the inhibition zone (DIZ)” value in [5] worked out at 17 mm; in test [6], 8 mm; in [7], 8 mm; in test [8], 6 mm; in test [9] it was 8 mm; in test [10], 10 mm. Further, the “diameter of the inhibition zone (DIZ)” value in test [11] was 12 mm; in test [12] it was 11 mm; in test [13], 11 mm; in [14], 8 mm; in test [15], 6 mm; in test [16], 18 mm. The “diameter of the inhibition zone (DIZ)” value is given as 10 mm in test [17]; 10 mm in test [18]; 9 mm in test [19]; 9 mm in test [20]; 8 mm in test [21]; 10 mm in test [22].

On to `CCN1CCN(C(=O)N[C@@H](C(=O)N[C@@H]2C(=O)N3[C@@H]2SC(C)(C)[C@@H]3C(=O)O)c2ccccc2)C(=O)C1=O` [PIPERACILLIN], for which the minimal inhibitory concentration (MIC) in test [29] was greater than 256 µg/mL; in test [2] it was 256 µg/mL (≈ 495 µM); in test [30], greater than 256 µg/mL; in test [3], 256 µg/mL (≈ 495 µM); in [31], greater than 256 µg/mL; in [4], greater than 1020 µg/mL. Further, the MIC in test [32] is greater than 256 µg/mL; in test [33], 4 µg/mL (≈ 7.73 µM); in test [34], 4 µg/mL; in [24], 128 µg/mL (≈ 247 µM); in test [35] it was 64 µg/mL; in test [25] it was 64 µg/mL (≈ 124 µM). Also, the MIC in test [36] was 64 µg/mL; in test [26] it was 256 µg/mL (≈ 495 µM); in test [37] it was 128 µg/mL; in test [27], 128 µg/mL (≈ 247 µM); in [38], 64 µg/mL; in test [39], greater than 256 µg/mL. Further, the minimal inhibitory concentration (MIC) in test [40] and in test [41] was greater than 256 µg/mL in each case.

As for `CO/N=C(\C(=O)N[C@@H]1C(=O)N2C(C(=O)[O-])=C(C[N+]3(C)CCCC3)CS[C@H]12)c1csc(N)n1` [CEFEPIME], the MIC is 32 µg/mL (≈ 66.6 µM) in test [2]; 32 µg/mL (≈ 66.6 µM) in test [3]; greater than 256 µg/mL in [42]; 1 µg/mL (≈ 2.08 µM) in test [23]; 16 µg/mL (≈ 33.3 µM) in test [24]; 16 µg/mL (≈ 33.3 µM) in test [25]. For the same compound, the MIC was 64 µg/mL (≈ 133 µM) in test [26], 16 µg/mL (≈ 33.3 µM) in test [27], greater than 256 µg/mL in [39] and 32 µg/mL (≈ 66.6 µM) in test [41].

Take `C[C@H]1[C@H](NC(=O)/C(=N\OC(C)(C)C(=O)O)c2csc(N)n2)C(=O)N1S(=O)(=O)O` [AZTREONAM]: the minimal inhibitory concentration (MIC) in test [2] was 64 µg/mL (≈ 147 µM); in test [3], 64 µg/mL (≈ 147 µM); in test [42], greater than 256 µg/mL; in test [23], 4 µg/mL (≈ 9.19 µM); in test [24], 4 µg/mL (≈ 9.19 µM); in test [25] it was 4 µg/mL (≈ 9.19 µM). Moreover, the MIC in [26] was 128 µg/mL (≈ 294 µM); in test [27], 16 µg/mL (≈ 36.7 µM); in test [39], greater than 256 µg/mL; in [41], 48 µg/mL (≈ 110 µM).
